{"source": "PubChem BioAssay AID492951", "about": "(Molecular Libraries Program, Specialized Chemistry Center, …, 2010)", "note": "Unmarked numbers belong to inactive results. Calls of active or inactive are those of the source.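 The calls were made as follows: active = inhibition above 10%; inactive = the rest.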", "data": [{"target": "Hexokinase-4 (Homo sapiens) (UniProt P35557)", "sequence (P35557 whole entry, looked up)": "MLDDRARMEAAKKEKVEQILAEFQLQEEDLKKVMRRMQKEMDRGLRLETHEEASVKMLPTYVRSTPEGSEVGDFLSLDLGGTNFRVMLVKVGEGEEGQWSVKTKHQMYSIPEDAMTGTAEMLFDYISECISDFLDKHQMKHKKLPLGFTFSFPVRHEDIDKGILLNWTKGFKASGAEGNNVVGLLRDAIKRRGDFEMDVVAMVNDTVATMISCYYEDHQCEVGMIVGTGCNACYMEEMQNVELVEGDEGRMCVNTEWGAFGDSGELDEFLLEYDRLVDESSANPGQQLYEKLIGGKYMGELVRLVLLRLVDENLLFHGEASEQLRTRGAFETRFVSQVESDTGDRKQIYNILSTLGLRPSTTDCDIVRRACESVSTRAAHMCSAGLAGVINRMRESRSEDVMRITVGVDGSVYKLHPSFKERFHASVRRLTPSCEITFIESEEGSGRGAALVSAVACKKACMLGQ", "experiment": "human glucokinase inhibition, counter-screen for TbHK1 inhibitor project, biochemical, recombinant hGlck (AID 492951)", "details": "G6PDH-coupled NADH absorbance 340 nm, at 10 µM; hits give high values", "method_in_brief": "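Technique – A340 of NADH · Material – recombinant human glucokinase, G6PDH-coupled · Medium – TEA buffer pH 7.9 with 3.3 mM MgCl2, 0.75 mM NAD+ · Doses – single final test compound dose of 10 µM · Repeats – three replicates per compound · Times – 10 min preincubation at room temperature · Also added – glucose 20 mM and ATP 1 mM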", "values": [{"smiles": "CCCc1ccc(C(=O)Nc2cc(Cl)ccc2C(=O)O)cc1", "inhibition": "16.8% (active)"}, {"smiles": "CC(C)c1cccc(C(=O)Nc2cc(Cl)ccc2C(=O)O)c1", "outcome": "inactive"}, {"smiles": "CC(=O)Nc1ccc2sn(-c3ccccc3)c(=O)c2c1", "inhibition": "51.9% (active)"}, {"smiles": "COc1ccc2c(=O)n(-c3ccccc3)sc2c1", "outcome": "inactive"}, {"smiles": "COc1ccc(NC(=O)c2ccccc2SCc2ccccc2)cc1", "inhibition": "41.2% (active)"}, {"smiles": "CC(C)(C)c1ccc(C(=O)Nc2cc(Cl)c(Cl)cc2C(=O)O)cc1", "outcome": "inactive"}, {"smiles": "COc1ccc(C(=O)Nc2ccccc2C(=O)O)cc1", "outcome": "inactive"}, {"smiles": "O=C(Nc1cc(Cl)ccc1C(=O)O)c1ccc(C(F)(F)F)cc1", "outcome": "inactive"}, {"smiles": "O=c1c2ccc(Br)cc2sn1-c1ccccc1", "inhibition": "33.8% (active)"}, {"smiles": "O=c1c2cc(F)c(F)cc2sn1-c1ccccc1", "inhibition": "16.9% (active)"}, {"smiles": "Cc1ccc(-n2sc3cc(F)ccc3c2=O)c(C)c1", "inhibition": "55.6% (active)"}, {"smiles": "O=C(Nc1ccc([N+](=O)[O-])cc1Cl)c1cc(Cl)ccc1O", "inhibition": "32.1% (active)"}, {"smiles": "OB1OCc2cc(C(F)(F)F)ccc21", "outcome": "inactive"}, {"smiles": "COc1cccc(NC(=O)Cn2sc3ccccc3c2=O)c1", "inhibition": "2.9%"}, {"smiles": "O=C(Nc1cc(Cl)ccc1C(=O)O)c1ccc(C2CCC2)cc1", "inhibition": "35.4% (active)"}, {"smiles": "Cc1ccc(C(=O)Nc2cc(Cl)ccc2C(=O)O)c(C)c1", "inhibition": "12.5% (active)"}, {"smiles": "Cc1ccc(C(=O)Nc2cc(Cl)ccc2C(=O)O)cc1", "outcome": "inactive"}]}]}
